The values that follow come from ChEMBL document CHEMBL1133997, “2,2-Dimethyl-4,5-diaryl-3(2H)furanone derivatives as selective cyclo-oxygenase-2 inhibitors” (Bioorg Med Chem Lett, 2001).

The target in experiment [1] is T1, Prostaglandin G/H synthase 1 (Mus musculus, UniProt P22437).
T1 sequence (P22437 whole entry): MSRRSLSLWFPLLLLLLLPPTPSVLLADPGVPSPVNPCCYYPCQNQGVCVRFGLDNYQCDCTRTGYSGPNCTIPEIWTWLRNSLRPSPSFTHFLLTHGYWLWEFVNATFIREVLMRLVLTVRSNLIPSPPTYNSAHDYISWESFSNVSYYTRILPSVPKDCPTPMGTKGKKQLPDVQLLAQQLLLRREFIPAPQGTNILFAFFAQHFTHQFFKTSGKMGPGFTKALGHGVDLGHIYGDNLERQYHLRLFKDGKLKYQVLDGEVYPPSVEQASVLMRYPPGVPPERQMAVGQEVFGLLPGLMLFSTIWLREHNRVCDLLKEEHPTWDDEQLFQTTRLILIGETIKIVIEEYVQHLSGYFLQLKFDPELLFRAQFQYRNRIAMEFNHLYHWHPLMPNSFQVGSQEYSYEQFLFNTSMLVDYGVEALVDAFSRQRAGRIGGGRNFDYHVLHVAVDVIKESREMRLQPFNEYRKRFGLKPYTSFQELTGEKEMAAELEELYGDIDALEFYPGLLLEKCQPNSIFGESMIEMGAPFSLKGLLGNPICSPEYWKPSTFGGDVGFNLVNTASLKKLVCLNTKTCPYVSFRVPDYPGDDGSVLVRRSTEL
Description: Ability to inhibit Prostaglandin G/H synthase 1 by using freshly harvested mouse peritoneal macrophages.

The target in experiment [2] is T2, Prostaglandin G/H synthase 2 (Mus musculus, UniProt Q05769).
T2 sequence (Q05769 whole entry): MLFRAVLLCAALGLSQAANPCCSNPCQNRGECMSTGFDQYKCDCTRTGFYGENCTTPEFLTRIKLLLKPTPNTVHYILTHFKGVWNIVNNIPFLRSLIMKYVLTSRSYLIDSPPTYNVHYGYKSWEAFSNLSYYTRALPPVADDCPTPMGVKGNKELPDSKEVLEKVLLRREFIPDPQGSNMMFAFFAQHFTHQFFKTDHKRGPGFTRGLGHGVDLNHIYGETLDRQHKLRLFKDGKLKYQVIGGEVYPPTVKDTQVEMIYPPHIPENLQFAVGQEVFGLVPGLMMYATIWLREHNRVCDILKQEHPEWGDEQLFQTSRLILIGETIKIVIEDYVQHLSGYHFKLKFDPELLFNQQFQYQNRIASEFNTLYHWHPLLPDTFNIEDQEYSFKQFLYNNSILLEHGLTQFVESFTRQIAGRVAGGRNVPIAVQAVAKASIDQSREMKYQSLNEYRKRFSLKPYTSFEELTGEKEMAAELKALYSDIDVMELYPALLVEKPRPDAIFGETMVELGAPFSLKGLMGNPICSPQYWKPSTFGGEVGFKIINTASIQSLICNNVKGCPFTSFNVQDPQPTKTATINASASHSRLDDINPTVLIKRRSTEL
Description: Ability to inhibit Prostaglandin G/H synthase 2 by using freshly harvested mouse peritoneal macrophages.

For experiment [3], the species on record is Rattus norvegicus. Description: Effective dose required for the inhibition of adjuvant arthritis in Sprague-Darley rats. Format: functional. A digest of the protocol: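 Adjuvant-induced arthritis in Sprague–Darley rats, with compound dosed daily (mg/kg/day).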
The test system of experiment [4] is Rattus norvegicus. Put plainly: In vivo inhibitory activity against carrageenan induced paw edema in Sprague-Darley rats after oral administration of the compound. In kind it is functional. A digest of the protocol: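 Sprague–Darley rats were given compound orally at 3 mg/kg body weight. Read-out was percent inhibition of paw edema, using five animals per group.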

For the compound `Cc1ccccc1C1=C(c2ccc(S(C)(=O)=O)cc2)OC(C)(C)C1=O`, the IC50 is 56.1 µM in experiment [1] and 842 nM in experiment [2].

As to `CC1(C)OC(c2ccc(S(C)(=O)=O)cc2)=C(c2cc(F)cc(F)c2)C1=O`, in experiment [2], half-maximal inhibition (IC50) was put at 79.3 nM. Besides, the ED50 in the experiment filed under Rattus norvegicus [3] came out at 0.03 mg/kg/day.

With `CC1(C)OC(c2ccc(S(C)(=O)=O)cc2)=C(c2cccc(F)c2)C1=O`, the ED50 in the experiment listed under Rattus norvegicus [3] worked out at 0.08 mg/kg/day. As to `CC1(C)OC(c2ccc(S(C)(=O)=O)cc2)=C(c2ccccc2)C1=O`, the values for the IC50 in experiment [1] and in experiment [2] were 8.76 µM and 146 nM, respectively. In turn, `CC1(C)OC(c2ccc(S(C)(=O)=O)cc2)=C(c2cccc(Cl)c2)C1=O` showed an Inhibition with Rattus norvegicus [4] of 32%. As for `Cc1ccc(-c2cc(C(F)(F)F)nn2-c2ccc(S(N)(=O)=O)cc2)cc1` [CELECOXIB], the Inhibition in the experiment on Rattus norvegicus [4] is listed as 31%. Moreover, the ED50 in the experiment listed under Rattus norvegicus [3] came to 0.2 mg/kg/day. As for `CS(=O)(=O)c1ccc(C2=C(c3ccccc3)C(=O)OC2)cc1` [ROFECOXIB], half-maximal inhibition in experiment [2] (IC50) required 191 nM. As to `CC1(C)OC(c2ccc(S(C)(=O)=O)cc2)=C(c2cccc(C(F)(F)F)c2)C1=O`, the IC50 in experiment [1] was 7.31 µM; in experiment [2] it was 122 nM. Also, in the experiment listed under Rattus norvegicus [3], the ED50 came out at 0.06 mg/kg/day.

What is called IC50 is the midpoint of a concentration-inhibition curve. What is called ED50 is the dose at which the effect has come halfway, by size or by number of responders. Broadly, the Inhibition is the percentage by which the read-out fell short of the control. A low value points to little suppression.
